Screening data from PubChem.
Compounds with a hit are over-represented: about 3% of the library has one in this group of screens.
UCH37 inh = blocks the human deubiquitinase UCH37. purified proteasome/UCH37, Ub-AMC cleavage fluorescence. 330,000 tested, 0.33% active. inhibition, % (test concentration not listed). AID 588478. Q9Y5K5;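 active means mean inhibition over replicate wells above about 20%, limit read from the data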;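 further: 0% = compound-free wells with enzyme and 100% = wells lacking proteasome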
Target sequence (Q9Y5K5 whole entry, looked up): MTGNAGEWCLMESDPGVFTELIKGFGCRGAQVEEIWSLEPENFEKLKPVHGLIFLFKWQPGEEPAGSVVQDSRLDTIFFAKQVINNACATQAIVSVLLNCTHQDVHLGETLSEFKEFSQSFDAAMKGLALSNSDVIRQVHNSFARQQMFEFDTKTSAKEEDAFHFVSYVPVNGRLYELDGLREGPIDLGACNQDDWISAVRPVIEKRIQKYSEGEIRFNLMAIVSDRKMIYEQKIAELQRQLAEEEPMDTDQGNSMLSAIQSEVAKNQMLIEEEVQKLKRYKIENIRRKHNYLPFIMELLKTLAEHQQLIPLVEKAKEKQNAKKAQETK
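Signal – fluorescence, ex 355 nm, em 460 nm · System – Proteasome-bound UCH37 · Input – 0.15 nM proteasome as dispensed · Timing – 30 min preincubation with enzyme, 25 min cleavage at room temperature · Read-out basis – percent inhibition of cleavage signal versus uninhibited and no-proteasome wells · Medium – Tris-HCl pH 7.4 with ATP-MgCl2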
MEKK2 WT-MEK5 = raises or lowers MEK5 binding to wildtype human MEKK2 PB1 domain; binding response (% of control), % at 10 µM; bead flow cytometry, Alexa488-MEK5 binding to MEKK2 WT; actives lie on both sides; 290,000 tested, 1.1% active; Q9Y2U5; in the data active means binding response below about 67% or above about 130%
MEKK2 mut-MEK5 = signal of MEK5 binding to mutant human MEKK2 PB1 domain | bead flow cytometry, Alexa488-MEK5 binding to MEKK2 mutant | percent response, % at 10 µM | 290,000 tested, 0.35% active; in the data active means percent response above about 24%, passing the limit was not always enough
MEKK3 PB1 HTS = modulators (inhibitors or enhancers) of MEK5 binding to human MEKK3 PB1 domain; Q99759; bead-based flow cytometry, Alexa488-MEK5 binding to MEKK3; actives lie on both sides; 0 = blocked by unlabeled MEK5, 100 = vehicle; binding response (% of control), % at 10 µM; 290,000 tested, 1.4% active;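 active means binding response more than 3 SD above or below the average of its plate-row segment, actives on both sides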;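 further: Alexa488 bead fluorescence after subtracting the streptavidin-only scavenger bead signal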
Apaf-1 inh = inhibitors of human Apaf-1 apoptosome; O14727; reconstituted apoptosome caspase-3 activity, DEVD-Rh110 fluorescence; inhibition, % at 20 µM; 330,000 tested, 0.71% active; AID 489030; active means inhibition of at least 40% at 20 µM;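 further: plate controls were DMSO wells for no effect and DEVD-CHO caspase inhibitor wells for full effect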
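Material: biochemical Apaf-1 apoptosome reconstitution. Medium: Hepes buffer, pH 7.5. Also added: cytochrome c activation, bis-DEVD rhodamine 110 substrate. Timing: 30 min compound preincubation, 50 min activation, room temperature. Measured by: rhodamine 110 fluorescence at Ex 480/Em 540 nm.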
UBC13 inh = inhibitors of human UBC13 polyubiquitin chain formation; P61088; TR-FRET; inhibition, % at 20 µM; 330,000 tested, 0.47% active; AID 485273; in the data active means inhibition above about 45%, passing the limit was not always enough
Target sequence (P61088 whole entry, looked up): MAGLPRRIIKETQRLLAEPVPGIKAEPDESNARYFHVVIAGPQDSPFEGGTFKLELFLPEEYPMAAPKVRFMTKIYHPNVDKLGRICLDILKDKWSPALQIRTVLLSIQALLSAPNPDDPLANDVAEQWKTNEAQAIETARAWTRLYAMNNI
Apaf-1 inh conf2 = confirmation of Apaf-1 inhibitors | shares compounds with Apaf-1 inh | reconstituted apoptosome, caspase-3 DEVD-Rh110 fluorescence | inhibition, % at 20 µM | AID 504614 | 1,800 tested, 25% active;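 active means mean inhibition of at least 40% at 20 µM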;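 further: plate controls were DMSO wells for no effect and DEVD-CHO caspase inhibitor control wells for full effect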
Rh110 interf inh = Rh110 signal interference in Apaf-1 inhibitor counter-screen; shares compounds with Apaf-1 inh; Rh110 fluorescence interference, quenched caspase reaction; activation (fluorescence interference), % at 20 µM; 1,800 tested, under 10 active; AID 504615;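 active means signal rise of 40% or more at 20 µM, treated as a fluorescence artifact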
Fluor interf inh = counter-screen for Apaf-1 inhibitors: fluorescence interference, dose response. shares compounds with Apaf-1 inh. fluorescence interference counterscreen, Apaf-1 assay format. IC50, µM. 460 tested, under 10 active. AID 588538; call rule not given here
* = called active by the depositor.

Screening CN(C)C(CNC(=O)C1CCN(S(=O)(=O)c2ccccc2C(F)(F)F)CC1)Cc1ccccc1 (stereo not given) returned UCH37 inh 1, Apaf-1 inh -3 and UBC13 inh 4.
`COc1ccc(S(=O)(=O)N2CCOCC2)cc1NC(=O)COC(=O)c1[nH]c(C)c(C(C)=O)c1C` gave UCH37 inh 2, Apaf-1 inh 7 and UBC13 inh -8.
`COc1cc(/C=C2\SC(=S)N(CC(=O)Nc3ccccn3)C2=O)cc(OC)c1OC` gave UCH37 inh 8, MEKK2 WT-MEK5 85, MEKK2 mut-MEK5 2, MEKK3 PB1 HTS 99, Apaf-1 inh -10 and UBC13 inh 1.
Screening C=CCn1c(SCc2cc(=O)n3cc(C)ccc3n2)nnc1-c1cccc(C)c1 returned UCH37 inh -2, MEKK2 WT-MEK5 101, MEKK2 mut-MEK5 -2, MEKK3 PB1 HTS 99, Apaf-1 inh 8 and UBC13 inh 1.
For O=C1Cc2cc([N+](=O)[O-])ccc2N1c1c(Cl)cccc1Cl the results were UCH37 inh 3, MEKK2 WT-MEK5 102, MEKK2 mut-MEK5 1, MEKK3 PB1 HTS 104, Apaf-1 inh 43*, UBC13 inh -22, Apaf-1 inh conf2 11 and Rh110 interf inh 2.
Screening O=C(C[C@H]1C[C@H](C(=O)N2CCOCC2)[C@@]2(CCC3CCCC3)c3[nH]c4cc(-c5ccco5)ccc4c3CCN2C1=O)NCCCn1ccnc1 returned UCH37 inh -15, Apaf-1 inh 62*, Apaf-1 inh conf2 32 and Rh110 interf inh 8.
For COc1cc(NC2CCCCC2O)c2nc(-c3ccc(Cl)cc3)ccc2c1 (stereo not given) the results were UCH37 inh 0, MEKK2 WT-MEK5 89, MEKK2 mut-MEK5 -6, MEKK3 PB1 HTS 96, Apaf-1 inh 55*, UBC13 inh -28, Apaf-1 inh conf2 22 and Rh110 interf inh 19.
For Cc1[nH]n(-c2ccccc2)c(=O)c1N=Nc1cccc(S(=O)(=O)N2CCOCC2)c1 the results were UCH37 inh 5, MEKK2 WT-MEK5 102, MEKK2 mut-MEK5 5, MEKK3 PB1 HTS 98, Apaf-1 inh 46*, UBC13 inh -72, Apaf-1 inh conf2 9 and Rh110 interf inh 2.
For Cn1cc(C(=O)NN=Cc2cccc(O)c2)ccc1=O the results were UCH37 inh 6.
For CCN(c1ccccc1)S(=O)(=O)c1ccc(Cl)c(NC(=O)CN2CCN(C)CC2)c1 the results were UCH37 inh 3, Apaf-1 inh 52*, UBC13 inh 44, Apaf-1 inh conf2 18 and Rh110 interf inh 6.
COc1ccc(NCc2cc3cc(OC)ccc3[nH]c2=O)cc1 was read as UCH37 inh -21, MEKK2 WT-MEK5 96, MEKK2 mut-MEK5 -1, MEKK3 PB1 HTS 98, Apaf-1 inh 47*, UBC13 inh -34, Apaf-1 inh conf2 62*, Rh110 interf inh 6 and Fluor interf inh >100.
For N#Cc1c(N)n(CCc2ccc(F)cc2)c2nc3ccccc3nc12 the results were UCH37 inh -225, MEKK2 WT-MEK5 99, MEKK2 mut-MEK5 5, MEKK3 PB1 HTS 106, Apaf-1 inh 82*, UBC13 inh -12, Apaf-1 inh conf2 19 and Rh110 interf inh 10.
`COc1ccc(-c2noc(C3CCCN(C(=O)c4cccs4)C3)n2)cc1` (stereo not given) gave UCH37 inh 2, MEKK2 WT-MEK5 108, MEKK2 mut-MEK5 8, MEKK3 PB1 HTS 106, Apaf-1 inh 8 and UBC13 inh 11.
